Source: ChEMBL document CHEMBL2146421, “Synthesis and anticonvulsant activity of some new thiazolo[3,2-a][1,3]diazepine, benzo[d]thiazolo[5,2-a][12,6]diazepine and benzo[d]oxazolo[5,2-a][12,6]diazepine analogues” (Eur J Med Chem, 2011)

Columns and labels:
[1] = system: Mus musculus; assay: Neurotoxicity in Swiss albino mouse assessed as effect on motor activity at 3 mmol/kg, ip after 30 mins; assay type: toxicity, organism-based; settings: in vivo, 0.5 h
In short: (§1)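 Motor activity measured with an activity meter at 0 and 30 min after i.p. dosing, zero time taken as 100%.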

[2] = Toxicity in ip dosed Swiss albino mouse assessed as sedative effect; assay type: organism-based; settings: in vivo
[3] = system: Mus musculus; assay: Anticonvulsant activity in Swiss albino mouse assessed as protection against maximal electroshock-induced convulsion at 3.0 mmol/kg, ip […]; assay type: functional
In short: (§2)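 Test agent given i.p. to mice; 30 min later electric shock applied through the ears, animals released immediately to observe maximal seizure; percentage protected recorded (10 animals per dose in dose-response runs).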

[4] = system: Mus musculus; assay: Hypnotic activity in Swiss albino mouse assessed as righting reflex at 0.75 mmol/kg, ip; assay type: ADME, organism-based; settings: in vivo
[5] = system: Mus musculus; assay: Anticonvulsant activity in Swiss albino mouse assessed as protection against bicuculline-induced convulsion at 0.75 mmol/kg, ip […] measured for 30 mins; assay type: functional
In short: (§3)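 Mice (6 per compound) dosed i.p.; 30 min later given bicuculline 1 mg/kg s.c. (freshly dissolved in 1 ml warmed 0.1 N HCl, made up with 0.9% NaCl), then observed 30 min; percentage anticonvulsion (animals protected) calculated. Dose-response runs used 10 animals per dose.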

[6] = system: Mus musculus; assay: Anticonvulsant activity in Swiss albino mouse assessed as protection against picrotoxin-induced convulsion at 1.5 mmol/kg, ip […] measured for 30 mins; assay type: functional
In short: (§4)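 Test compound given i.p.; 30 min later, picrotoxin 3.15 mg/kg s.c. was injected. Picrotoxin was freshly dissolved in 1 ml warmed 0.1 N HCl and made up with 0.9% NaCl. Each dose was tested in 10 animals and the percentage of mice protected from clonic convulsions was recorded.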

[7] = system: Mus musculus; assay: Anticonvulsant activity in Swiss albino mouse assessed as protection against maximal electroshock-induced convulsion at 0.75 mmol/kg, ip […]; assay type: functional; in short: as §2
[8] = system: Mus musculus; assay: Neurotoxicity in Swiss albino mouse assessed as inability to climb up backwards in a glass tube within 30 seconds at 3 mmol/kg, ip measured after 15 and 25 mins by Chimney test; assay type: toxicity, organism-based; settings: in vivo
In short: (§5)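 Chimney test: 15 and 25 min after i.p. dosing (3.0, 1.5, 0.75, 0.375 mmol/kg), inability of mice to climb backwards up a glass tube 25 cm long, 3 cm inner diameter, within 30 s recorded as neurological deficit.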

[9] = system: Mus musculus; assay: Anticonvulsant activity in Swiss albino mouse assessed as protection against bicuculline-induced convulsion at 3.0 mmol/kg, ip […] measured for 30 mins; assay type: functional; in short: as §3
[10] = system: Mus musculus; assay: Anticonvulsant activity in Swiss albino mouse assessed as protection against bicuculline-induced convulsion at 1.5 mmol/kg, ip […] measured for 30 mins; assay type: functional; in short: as §3
[11] = species on record: Mus musculus; assay: Protective index, ratio of TD50 for Swiss albino mouse to ED50 for anticonvulsant activity in Swiss albino mouse; assay type: functional
In short: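 TD50 (median sedative dose) divided by ED50 (median effective dose), from dose-response curves at 10 mice per dose; 95% confidence limits given.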

[12] = system: Mus musculus; assay: Anticonvulsant activity in Swiss albino mouse assessed as protection against pentylenetetrazole-induced convulsion at 0.75 mmol/kg, ip treated after 30 mins of pentylenetetrazole measured for 30 mins; assay type: functional
[13] = system: Mus musculus; assay: Anticonvulsant activity in Swiss albino mouse assessed as protection against pentylenetetrazole-induced convulsion at 3 mmol/kg, ip treated after 30 mins of pentylenetetrazole measured for 30 mins; assay type: functional
[14] = Toxicity in Swiss albino mouse assessed as mortality at 3 mmol/kg, ip measured 7 to 11 mins before pentylenetetrazole challenge; assay type: organism-based; settings: in vivo, read-out: Activity
In short: (§6)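 Compounds given i.p. at 3.0, 1.5, 0.75 and 0.375 mmol/kg to 6 mice per compound. Deaths occurring before the PTZ injection were recorded. PTZ (83 mg/kg s.c.) followed 30 min after compound dosing.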

[15] = system: Mus musculus; assay: Anticonvulsant activity in ip dosed Swiss albino mouse assessed as protection against maximal electroshock-induced convulsion; assay type: functional; in short: as §2
[16] = system: Mus musculus; assay: Hypnotic activity in Swiss albino mouse assessed as righting reflex at 3 mmol/kg, ip; assay type: ADME, organism-based; settings: in vivo
[17] = Toxicity in Swiss albino mouse assessed as mortality at 0.75 mmol/kg, ip measured 7 to 11 mins before pentylenetetrazole challenge; assay type: organism-based; settings: in vivo, read-out: Activity; in short: as §6
[18] = system: Mus musculus; assay: Anticonvulsant activity in Swiss albino mouse assessed as protection against maximal electroshock-induced convulsion at 1.5 mmol/kg, ip […]; assay type: functional
In short: (§7)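 Test compound given i.p. to mice; 30 min later, electric shock was applied through the ears while the mice were hand-restrained. The mice were then released to observe the maximal seizure. Each dose was tested in 10 animals and the percentage protected was recorded.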

[19] = system: Mus musculus; assay: Neurotoxicity in Swiss albino mouse assessed as inability to climb up backwards in a glass tube within 30 seconds at 1.5 mmol/kg, ip measured after 15 and 25 mins by Chimney test; assay type: toxicity, organism-based; settings: in vivo; in short: as §5
[20] = Toxicity in Swiss albino mouse by Spearman-Karber method; assay type: organism-based; settings: in vivo
In short: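 LD50 in mice was determined by the Spearman–Karber method, with doses chosen at equal logarithmic intervals. 95% confidence limits were reported.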

[21] = system: Mus musculus; assay: Neurotoxicity in Swiss albino mouse assessed as inability to climb up backwards in a glass tube within 30 seconds at 0.37 mmol/kg, ip measured after 15 and 25 mins by Chimney test; assay type: toxicity, organism-based; settings: in vivo; in short: as §5
[22] = system: Mus musculus; assay: Anticonvulsant activity in Swiss albino mouse assessed as protection against bicuculline-induced convulsion at 0.37 mmol/kg, ip […] measured for 30 mins; assay type: functional; in short: as §3
[23] = system: Mus musculus; assay: Anticonvulsant activity in Swiss albino mouse assessed as protection against maximal electroshock-induced convulsion at 0.37 mmol/kg, ip […]; assay type: functional; in short: as §7
[24] = system: Mus musculus; assay: Anticonvulsant activity in Swiss albino mouse assessed as protection against pentylenetetrazole-induced convulsion at 1.5 mmol/kg, ip treated after 30 mins of pentylenetetrazole measured for 30 mins; assay type: functional
[25] = system: Mus musculus; assay: Anticonvulsant activity in Swiss albino mouse assessed as protection against pentylenetetrazole-induced convulsion at 0.37 mmol/kg, ip treated 30 mins before pentylenetetrazole measured for 30 mins
[26] = system: Mus musculus; assay: Neurotoxicity in Swiss albino mouse assessed as effect on motor activity at 1.5 mmol/kg, ip after 30 mins; assay type: toxicity, organism-based; settings: in vivo, 0.5 h; in short: as §1
[27] = system: Mus musculus; assay: Hypnotic activity in Swiss albino mouse assessed as righting reflex at 1.5 mmol/kg, ip; assay type: ADME, organism-based; settings: in vivo
[28] = system: Mus musculus; assay: Neurotoxicity in Swiss albino mouse assessed as inability to climb up backwards in a glass tube within 30 seconds at 0.75 mmol/kg, ip measured after 15 and 25 mins by Chimney test; assay type: toxicity, organism-based; settings: in vivo; in short: as §5
[29] = Therapeutic index, ratio of LD50 for Swiss albino mouse to ED50 for anticonvulsant activity in Swiss albino mouse; assay type: organism-based; settings: in vivo, read-out: Ratio LD50/ED50
In short: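 TI was calculated as LD50/ED50. ED50 came from dose-response curves in 10 mice per dose. LD50 was determined by the Spearman–Karber method, with doses at equal logarithmic intervals.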

[30] = system: Mus musculus; assay: Neurotoxicity in Swiss albino mouse assessed as effect on motor activity at 0.75 mmol/kg, ip after 30 mins; assay type: toxicity, organism-based; settings: in vivo, 0.5 h; in short: as §1
[31] = Toxicity in Swiss albino mouse assessed as mortality at 1.5 mmol/kg, ip measured 7 to 11 mins before pentylenetetrazole challenge; assay type: organism-based; settings: in vivo, read-out: Activity; in short: as §6
[32] = system: Mus musculus; assay: Anticonvulsant activity in Swiss albino mouse assessed as protection against picrotoxin-induced convulsion at 0.75 mmol/kg, ip […] measured for 30 mins; assay type: functional; in short: as §4
[33] = system: Mus musculus; assay: Anticonvulsant activity in Swiss albino mouse assessed as protection against pentylenetetrazole-induced convulsion at 0.375 mmol/kg, ip treated after 30 mins of pentylenetetrazole measured for 30 mins; assay type: functional

SMILES	Activity [1] [%]	TD50 [2] [mg/kg]	Activity [3] [%]	Activity [4] [%]	Activity [5] [%]	Activity [6] [%]	Activity [7] [%]	Activity [8] [%]	Activity [9] [%]	Activity [10] [%]	Ratio TD50/ED50 [11]	Activity [12] [%]	Activity [13] [%]	mortality [14] [%]	ED50 [15] [mg/kg]	Activity [19] [%]	Activity [24] [%]	Activity [26] [%]	Activity [27] [%]	mortality [31] [%]	other results
O=C1CCCN2C(=N1)Sc1cc(Cl)ccc12	67	417	33	0	10	20	0	100	100	66	1.09	25	100	0	380	25	50	33	0	0	Activity [16]: 20%; mortality [17]: 0%; Activity [18]: 0%; LD50 [20]: 617 mg/kg; Activity [21]: 0%; Activity [22]: 10%; Activity [23]: 0%; Activity [25]: 0%; Activity [28]: 0%; selectivity ratio [29]: 1.62; Activity [30]: 20%
O=C1CCCN2C=CSC2=N1																0	0	0	0	33	
S=C1CCCN2C=C(Br)SC2=N1	92	398	70	0	10	66	10	100	100	50	1.58	50	100	0	252	25	100	84	14		Activity [16]: 40%; Activity [18]: 40%; LD50 [20]: 380 mg/kg; Activity [21]: 0%; Activity [22]: 0%; Activity [23]: 0%; Activity [25]: 25%; Activity [28]: 0%; selectivity ratio [29]: 1.51; Activity [30]: 52%; Activity [32]: 20%
O=C1CCCN2C(=N1)Sc1ccccc12												0				0	70	0	0	0	Activity [33]: 0%
